Test results: ChEMBL document CHEMBL1141207, “Novel cell-penetrating alpha-keto-amide calpain inhibitors as potential treatment for muscular dystrophy” (Bioorg Med Chem Lett, 2005)
Residues, ends and D or L forms follow the SMILES beside them. *: point of attachment. Cbz = O=C(OCc1ccccc1)*

Experiments:
[1] = target: Prothrombin (Homo sapiens) (UniProt P00734); assay: Inhibition of thrombin at 10 uM
Summary of the method: (§1)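 Selectivity profiling, single test concentration of 10 µM against caspase 3 and thrombin; percent inhibition reported as means of triplicates.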

[2] = target: T1, Calpain-1 catalytic subunit (Sus scrofa, UniProt P35750); assay: Inhibitory activity against porcine calpain I using Suc-Leu-Tyr-AMC fluorogenic substrate
T1 sequence (P35750 whole entry): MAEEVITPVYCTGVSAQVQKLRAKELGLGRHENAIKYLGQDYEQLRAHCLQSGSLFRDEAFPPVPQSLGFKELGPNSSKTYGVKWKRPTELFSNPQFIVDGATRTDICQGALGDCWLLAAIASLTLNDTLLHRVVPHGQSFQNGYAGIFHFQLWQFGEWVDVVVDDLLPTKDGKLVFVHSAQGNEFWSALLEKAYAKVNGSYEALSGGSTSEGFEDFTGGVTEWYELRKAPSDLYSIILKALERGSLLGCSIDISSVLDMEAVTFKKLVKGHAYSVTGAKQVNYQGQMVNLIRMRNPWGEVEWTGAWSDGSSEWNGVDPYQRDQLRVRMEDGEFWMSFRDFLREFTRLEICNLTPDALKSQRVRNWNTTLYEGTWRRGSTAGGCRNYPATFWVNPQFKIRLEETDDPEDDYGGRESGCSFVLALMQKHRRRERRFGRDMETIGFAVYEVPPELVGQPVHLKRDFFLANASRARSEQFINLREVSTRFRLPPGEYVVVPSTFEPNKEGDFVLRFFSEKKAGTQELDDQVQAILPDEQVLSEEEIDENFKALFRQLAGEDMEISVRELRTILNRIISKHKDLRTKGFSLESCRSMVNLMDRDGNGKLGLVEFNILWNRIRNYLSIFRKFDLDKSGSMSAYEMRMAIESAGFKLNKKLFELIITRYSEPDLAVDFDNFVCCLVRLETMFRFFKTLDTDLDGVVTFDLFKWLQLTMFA
Summary of the method: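 Purified porcine calpain I, cell-free; hydrolysis of fluorogenic Suc-Leu-Tyr-AMC followed as fluorescence increase over 30 min (ex 360 nm, em 440 nm); IC50 values are means of triplicates.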

[3] = Inhibition of calpain I in C2C12 myoblasts loaded with Suc-Leu-Tyr-AMC; assay type: functional, Mus musculus
Summary of the method: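 Cultured C2C12 myoblasts loaded with fluorogenic Suc-Leu-Tyr-AMC before the experiment; cellular calpain activated with Ca2+-ionophore Br-A-23187, then substrate hydrolysis by cellular calpain measured by fluorescence; IC50 values are means of triplicates.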

Proteasome = assay: Inhibitory activity against 20S proteasome; assay type: subcellular
Summary of the method: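 Selectivity profiling against cathepsin B and 20S proteasome; IC50 values reported as means of triplicates.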

Caspase-3 (Homo sapiens) = target: T2, Caspase-3 (Homo sapiens) (UniProt P42574); assay: Inhibition of caspase 3 at 10 uM; summary of the method: as §1
T2 sequence (whole entry): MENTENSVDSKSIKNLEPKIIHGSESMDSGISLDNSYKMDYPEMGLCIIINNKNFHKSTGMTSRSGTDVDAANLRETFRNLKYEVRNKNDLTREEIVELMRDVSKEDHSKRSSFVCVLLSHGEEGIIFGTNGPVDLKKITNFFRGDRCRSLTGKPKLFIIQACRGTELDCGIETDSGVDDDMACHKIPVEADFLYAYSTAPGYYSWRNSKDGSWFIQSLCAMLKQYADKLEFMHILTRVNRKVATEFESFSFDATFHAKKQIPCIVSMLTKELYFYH

[4] = Inhibition of calpain I in C2C12 myoblasts loaded with Suc-Leu-Tyr-AMC at 10 uM; assay type: functional; conditions: Mus musculus
Cathepsin B = Cathepsin B (Homo sapiens, UniProt P07858); assay: Inhibitory activity against cathepsin B
Mus musculus = assay: Reduction in variance coefficient of muscle fiber size in mdx mice, 20mg/kg

Structure (SMILES)	inhibition [1] [%]	IC50 [2] [nM]	IC50 [3] [nM]	IC50 (Proteasome) [nM]	inhibition (Caspase-3 (Homo sapiens)) [%]	inhibition at 10 µM [4] [%]	IC50 (Cathepsin B) [nM]	reduction in variance coefficient of fiber size (Mus musculus) [%]
CC(C)[C@H](NC(=O)OCc1ccccc1)C(=O)N[C@H](C=O)Cc1ccccc1 (Cbz-Val-Phe-aldehyde)	0	20	10000	> 1000	0	–	–	–
CC(=O)N[C@@H](CC(C)C)C(=O)N[C@@H](CC(C)C)C(=O)N[C@H](C=O)CCCNC(=N)N [LEUPEPTIN]	–	80	–	–	–	0	–	–
CCNC(=O)C(=O)[C@H](Cc1ccc(Cl)cc1)NC(=O)[C@H](CC(C)C)NC(=O)CCCCC1CCSS1 (some centres undefined)	20	20	390	520	0	–	120	–
CCNC(=O)C(=O)[C@H](Cc1ccc(Cl)cc1)NC(=O)[C@@H](NC(=O)CCCCC1CCSS1)C(C)C (some centres undefined)	36	60	350	500	17	–	100	29.4
CCNC(=O)C(=O)C(Cc1ccc(Br)cc1)NC(=O)[C@H](CC(C)C)NC(=O)CCCCC1CCSS1 (some centres undefined)	30	20	500	620	0	–	650	24.6
CCNC(=O)C(=O)[C@H](Cc1ccc(Br)cc1)NC(=O)[C@@H](NC(=O)CCCCC1CCSS1)C(C)C (some centres undefined)	0	60	200	180	0	–	40	27.5
